pEC50: −log10 of the molar value. Calls of active or inactive are those of the source. No cut-off for these calls is given here.
Key:
[1] = Lipophilicity, logD of compound at pH 7.4 by LC-MS analysis; assay type: physicochemical; conditions: buffer
HepG2 = test: Cytotoxicity against human HepG2 cells at 50 uM after 48 hrs by WST-1 assay; assay type: cell-based; conditions: hepg2, 48 h
Outline: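 HepG2 hepatocarcinoma cells were tested for viability by WST-1 (water-soluble tetrazolium) assay, with concentrations up to 100 µM.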

[2] = target: T1, Bile acid receptor (Homo sapiens) (UniProt Q96RI1); test: Transactivation of human FXR expressed in human HeLa cells co-expressing BSEP at 3 uM after 24 hrs by dual-glo luciferase reporter gene assay relative to GW4064; assay type: cell-based
T1 sequence (whole entry): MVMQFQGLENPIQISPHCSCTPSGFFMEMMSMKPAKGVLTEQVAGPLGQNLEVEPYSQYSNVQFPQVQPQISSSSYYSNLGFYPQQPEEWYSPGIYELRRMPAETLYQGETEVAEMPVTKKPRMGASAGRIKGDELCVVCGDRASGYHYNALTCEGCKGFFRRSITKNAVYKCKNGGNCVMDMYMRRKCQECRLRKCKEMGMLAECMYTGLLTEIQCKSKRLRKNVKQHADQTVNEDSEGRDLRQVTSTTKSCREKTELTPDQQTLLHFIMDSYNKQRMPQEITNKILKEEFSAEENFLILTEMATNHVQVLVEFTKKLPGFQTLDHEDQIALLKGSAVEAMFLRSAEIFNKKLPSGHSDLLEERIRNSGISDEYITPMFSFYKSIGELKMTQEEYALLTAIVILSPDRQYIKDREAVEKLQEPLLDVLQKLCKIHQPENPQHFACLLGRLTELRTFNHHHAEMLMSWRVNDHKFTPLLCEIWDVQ
Outline: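 Full-length FXR reporter gene assay with constitutively expressed hFXR and hRXR, plus renilla luciferase for normalization and toxicity control. Maximum relative activation is expressed against the reference agonist at 3 µM, set as 100%.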

Bile acid receptor = target: T2, Bile acid receptor (Homo sapiens, UniProt Q96RI1); test: Transactivation of human FXR expressed in human HeLa cells co-expressing BSEP after 24 hrs by dual-glo luciferase reporter gene assay; assay type: cell-based; conditions: for pEC50: read-out: EC50; for EC50: hela
T2 sequence (Q96RI1 whole entry): T1 sequence (whole entry)
Outline: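 Full-length reporter system with constitutive expression of hFXR and hRXR. A constitutive Renilla luciferase served for normalization and as a toxicity control. Maximum relative activation was expressed against a reference FXR agonist at 3 µM, set as 100%.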

Rattus norvegicus = species on record: Rattus norvegicus; test: Displacement of [3H]Ro15-4513 from GABAa receptor in Sprague-Dawley rat cerebral cortical membranes up to 10 uM after 1 hr by scintillation counting

SMILES | max activation [2] | pEC50 (Bile acid receptor) | also measured
CC(C)c1onc(-c2c(Cl)cccc2Cl)c1COc1ccc(/C=C/c2cccc(C(=O)O)c2)c(Cl)c1 | – | – | logD ([1]; read-out: logD): 1.01; Activity (HepG2): Toxic
Cc1ccc2nc(-c3cccc(Cl)n3)c(NCc3ccccc3)n2c1 | 31% | 7.10 | –
Cc1cccc(-c2nc3ccc(C)cn3c2NCc2ccccc2)c1 | 14% | 6.74 | –
Cc1ccc2nc(-c3ccccn3)c(NCc3ccccc3)n2c1 | 19% | – | inhibition (Rattus norvegicus): inactive
COc1ccc(-c2nc3ccc(C)cn3c2NCc2ccccc2)cc1 | 16% | 5.90 | –
Cc1ccc2nc(CCc3ccccc3)c(NCc3ccccc3)n2c1 | 12% | 6.51 | –
Cc1ccc2nc(-c3cccc(Cl)c3)c(NCc3ccccc3)n2c1 | 20% | 7.80 | –
c1ccc(CNc2c(-c3cccs3)nc3cnccn23)cc1 | inactive | – | EC50 (Bile acid receptor): Not Active
Brc1ccc2nc(-c3cccs3)c(NCc3ccccc3)n2c1 | 14% | 6.30 | –
Cc1ccc2nc(-c3ccccc3)c(NCc3ccccc3)n2c1 | 16% | 6.55 | –
Cc1ccc2nc(-c3cccs3)c(NCCc3ccccc3)n2c1 | 12% | 6.00 | –
Cc1ccc2nc(-c3ccc(F)c(Cl)c3)c(NCc3ccccc3)n2c1 | 54% | 7.59 | –
Cc1ccc2nc(-c3cnccn3)c(NCc3ccccc3)n2c1 | 18% | 5.92 | –
Cc1ccc2nc(-c3ccc(F)cc3)c(NCc3ccccc3)n2c1 | 21% | 6.77 | –
Cc1ccc(-c2nc3ccc(C)cn3c2NCc2ccccc2)cc1 | 14% | 6.89 | –
Cc1ccc2nc(-c3nc(C)cs3)c(NCc3ccccc3)n2c1 | 19% | 6.66 | –
Cc1ccc2nc(-c3ccc4c(c3)OCCO4)c(NCc3ccccc3)n2c1 | 15% | 6.77 | –
Cc1ccc2nc(-c3ccc(Cl)cn3)c(NCc3ccccc3)n2c1 | 46% | 8.13 | –
Cc1ccc2nc(-c3ccoc3)c(NCc3ccccc3)n2c1 | 16% | 5.72 | –

SMILES | max activation [2] | pEC50 (Bile acid receptor) | also measured
Cc1ccc2nc(C3CCCCC3)c(NCc3ccccc3)n2c1 | inactive | – | EC50 (Bile acid receptor): Not Active
Cc1ccc2nc(Cc3ccccc3)c(NCc3ccccc3)n2c1 | inactive | – | EC50 (Bile acid receptor): Not Active
Cc1ccc2nc(-c3cccs3)c(N[C@H](C)c3ccccc3)n2c1 | 14% | 5.49 | –
COc1ccc2nc(-c3cccs3)c(NCc3ccccc3)n2c1 | 18% | 6.08 | –
CCc1ccn2c(NCc3ccccc3)c(-c3cccs3)nc2c1 | 16% | 5.92 | –
Cc1ccc(CNc2c(-c3cccs3)nc3ccc(C)cn23)cc1 | 14% | 6.66 | –
Cc1cccc2nc(-c3cccs3)c(NCc3ccccc3)n12 | inactive | – | EC50 (Bile acid receptor): Not Active
Cc1ccc2nc(-c3cccs3)c(NCCCc3ccccc3)n2c1 | 18% | 6.64 | –
Cc1ccc2nc(-c3cccs3)c(N[C@@H](C)c3ccccc3)n2c1 | 12% | 5.89 | –
Cc1ccc2nc(-c3cccs3)c(Cc3ccccc3)n2c1 | 12% | 6.09 | –
Cc1ccc2nc(-c3cc(Cl)ccn3)c(NCc3ccccc3)n2c1 | 27% | 8.82 | –
Cc1ccc2nc(-c3ccsc3)c(NCc3ccccc3)n2c1 | 17% | 6.08 | –
Cc1ccc2nc(-c3cccnc3)c(NCc3ccccc3)n2c1 | 17% | 6.28 | –
COc1ccc(-c2nc3ccc(C)cn3c2NCc2ccccc2)cc1OC | 16% | 6.04 | –
Cc1ccc2nc(-c3ccc4ccccc4c3)c(NCc3ccccc3)n2c1 | 18% | 6.68 | –
Cc1ccc2nc(-c3ccc(Cl)cc3)c(NCc3ccccc3)n2c1 | 14% | 6.62 | –
COc1ccc(CNc2c(-c3cccs3)nc3ccc(C)cn23)cc1 | 14% | 6.77 | –
FC(F)(F)c1ccc2nc(-c3cccs3)c(NCc3ccccc3)n2c1 | 14% | 6.34 | –
CC[C@H]1[C@@H](O)[C@@H]2[C@H](CC[C@]3(C)[C@@H]([C@H](C)CCC(=O)O)CC[C@@H]23)[C@@]2(C)CC[C@@H](O)C[C@@H]12 [OBETICHOLIC ACID] | – | – | logD ([1]; read-out: logD): 0.81; Activity (HepG2): Toxic

SMILES | max activation [2] | pEC50 (Bile acid receptor) | also measured
O=C(O)c1ccn2c(NCc3ccccc3)c(-c3cccs3)nc2c1 | inactive | – | EC50 (Bile acid receptor): Not Active
c1ccc(CNc2c(-c3cccs3)nc3ccccn23)cc1 | 14% | 5.40 | –
Cc1ccc2nc(-c3ccc(Cl)c(Cl)c3)c(NCc3ccccc3)n2c1 | 19% | 7.62 | –
COc1cccc(-c2nc3ccc(C)cn3c2NCc2ccccc2)c1 | 16% | 6.60 | –
Cc1ccc2nc(-c3ccccc3Cl)c(NCc3ccccc3)n2c1 | inactive | – | EC50 (Bile acid receptor): Not Active
Cc1ccc2nc(-c3ccco3)c(NCc3ccccc3)n2c1 | 17% | 6.25 | –
Cc1ccc2nc(/C=C/c3ccccc3)c(NCc3ccccc3)n2c1 | 13% | 5.94 | –
Cc1ccc2nc(-c3cccn3C)c(NCc3ccccc3)n2c1 | 17% | 5.96 | –
Cc1ccc2nc(-c3cccs3)c(NCc3ccccc3)n2c1 | 15% | 6.27 | –
Cc1ccc2nc(-c3cccs3)c(NCCCCc3ccccc3)n2c1 | 17% | 6.12 | –
Clc1ccc2nc(-c3cccs3)c(NCc3ccccc3)n2c1 | 26% | 6.80 | –
c1ccc(CNc2c(-c3cccs3)nc3ccc(-c4ccccc4)cn23)cc1 | 17% | 6.70 | –
Cc1ccc2nc(-c3ccc(Br)cc3)c(NCc3ccccc3)n2c1 | 14% | 6.37 | –
Cc1ccc2nc(-c3ccc(-c4ccccc4)cc3)c(NCc3ccccc3)n2c1 | 17% | 7.09 | –
Fc1ccc2nc(-c3cccs3)c(NCc3ccccc3)n2c1 | inactive | – | EC50 (Bile acid receptor): Not Active
Cc1ccc2nc(-c3ccccc3C)c(NCc3ccccc3)n2c1 | 35% | 6.59 | –
C[C@H](CCC(=O)O)[C@H]1CC[C@H]2[C@@H]3[C@H](O)C[C@@H]4C[C@H](O)CC[C@]4(C)[C@H]3CC[C@]12C [CHENODIOL] | – | – | logD [1]: 0.53
Cc1ccc2nc(-c3ccncc3)c(NCc3ccccc3)n2c1 | 15% | 5.70 | –

— ChEMBL document CHEMBL4038333, “Nonacidic Farnesoid X Receptor Modulators” (J Med Chem, 2017)
